Screening data deposited in PubChem by several laboratories.
D1 mod: allosterically modulates the human D1 dopamine receptor; P21728; HEK293 D1, CRE-luciferase, dopamine EC30 potentiation; actives deviate in either direction; B-score at 10 µM; 58,000 compounds, 5.9% hits; AID 641;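 active means luminescence count or its row- and column-corrected plate score outside the 99.7% band of the plate's sample wells, on either side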
Target sequence (P21728 whole entry, looked up): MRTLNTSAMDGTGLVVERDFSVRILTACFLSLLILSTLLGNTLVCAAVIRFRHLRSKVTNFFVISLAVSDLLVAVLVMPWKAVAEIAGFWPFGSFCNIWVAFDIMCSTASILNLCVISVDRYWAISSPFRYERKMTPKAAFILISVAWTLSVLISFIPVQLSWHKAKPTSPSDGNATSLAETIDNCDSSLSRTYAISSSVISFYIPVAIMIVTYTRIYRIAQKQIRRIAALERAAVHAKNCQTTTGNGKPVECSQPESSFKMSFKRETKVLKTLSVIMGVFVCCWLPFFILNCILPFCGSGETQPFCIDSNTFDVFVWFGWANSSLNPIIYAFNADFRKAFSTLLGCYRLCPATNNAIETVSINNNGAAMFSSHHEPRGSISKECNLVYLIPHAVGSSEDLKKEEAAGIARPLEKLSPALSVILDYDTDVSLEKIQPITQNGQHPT
AP ELISA ortho: alternative pathway complement inhibition, orthogonal assay; Human serum alternative complement pathway, LPS-coated ELISA, C3 deposition; tested in compound mixtures; inhibition, % at 5 µM; 62,000 compounds, 0.08% hits; AID 1235;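 active means inhibition above 30% in each of the two pooled mixtures holding the compound, so the lower value exceeds 30%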;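 further: 0% = serum in Mg-EGTA without compound and 100% = EDTA serum blank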
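Assay system: human serum alternative complement pathway, C3 deposition on LPS-coated wells; Dosing: 5 µM per compound in ten-compound mixtures; Detection: Anti-C3 ELISA, OD 450 nm; Buffer or medium: Mg2+-EGTA GVB++ buffer containing human serum at 1:15 dilution; Timing: 1 h at 37 °C; Replication: two different pools per compound.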
M1 agonist: agonists of M1 muscarinic receptor. CHO-M1 cells, Fluo-4 calcium fluorescence, agonist mode; active compounds read high. AID 626. B-score at 10 µM. 64,000 compounds, 3% hits;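 active means fluorescence rise, raw or as B-score row- and column-corrected plate score, outside the 99.7% band of its plate's samples, either direction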
Htt clearance: mutant huntingtin protein clearance. HeLa Exon1htt(103Q)mCFP, aggregate imaging; zero = plate's median compound well. inhibition, % at 1.5 µM. 47,000 compounds, 0.42% hits. AID 853;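 active means inhibition of aggregate fluorescence above about 70%, also judged a hit by eye on the cell image, limit read from the data, passing the limit was not always enough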;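 further: cells exposed to compound for three days before fixation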
M1 antagonist: blocks the rat M1 muscarinic receptor response to acetylcholine; P08482; CHO-M1 cells, Fluo-4 calcium, ACh EC80 antagonist mode; active compounds read low; B-score at 10 µM; 64,000 compounds, 3.4% hits;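 active means calcium fluorescence response, raw or row-and-column corrected B-score, differing from the plate sample mean either way at a set confidence level, mostly lower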
D1 mod confirm: D1 receptor (human) allosteric modulation, confirmed; AID 642; luminescence at 10 µM; shares compounds with D1 mod; 2,200 compounds, 88% hits; HEK293 D1 CRE-luciferase, dopamine EC30 potentiation; active compounds read high;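 active means luminescence in either of two replicates above the same-plate mean plus 3 SD of the low-dose dopamine control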
D1 ag no DA: activates D1 CRE-luciferase signal without dopamine present. 1,900 compounds, 0.8% hits. luminescence at 10 µM. HEK293 D1 CRE-luciferase, luminescence, no dopamine; active compounds read high. shares compounds with D1 mod; in the data active means luminescence above about 3900
Isoprot counter: alters isoproterenol CRE-luciferase response in HEK293 cells | calls only at 10 µM | HEK293 D1 CRE-luciferase, isoproterenol EC30 counter-screen | shares compounds with D1 mod | 2,200 compounds, 63% hits;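 active means luminescence in either replicate above plate mean of wells with a partly effective reference agonist dose plus 3 SD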;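 further: isoproterenol raises cAMP through native beta-adrenoceptor Gs so signal bypasses D1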
Active calls of the source: *; i = inactive; . = not tested or not shown; + = active, no number. An excerpt weighted towards active compounds, which were near 9% of everything screened.

SMILES	D1 mod	AP ELISA ortho	M1 agonist	Htt clearance	M1 antagonist	D1 mod confirm	D1 ag no DA	Isoprot counter
COc1nc(/C(N)=N/O)nc(N2CCCCC2)n1	13*	17	-0.034	-74	1.1	24932*	1416	+
CCOC(=O)c1cnn(-c2cccc(Cl)c2)c1N	4.6*	16	-0.52	.	-0.63	12468*	1660	i
O=C(Cn1nnc(-c2ccc(Cl)cc2)n1)NCC1CCCCC1	-0.61	3	0.34	.	1.3	.	.	.
CCC(C)(C)NC(=O)CN(C(=O)c1snc(C(N)=O)c1N)c1ccc2c(c1)OCCO2	6.6*	17	-1.7	.	-0.55	4748	1392	i
c1ccc(-c2cnnc(SCc3cn4cccnc4n3)n2)cc1	8.5*	18	-0.37	.	-0.57	14784*	1868	+
Fc1cccc(Nc2cc(-n3cccn3)ncn2)c1	8.5*	2	-0.04	48	-0.74	8308*	1684	+
Cc1oc(-c2ccccc2F)nc1CSCC(=O)NCc1ccc2c(c1)OCO2	0.99	.	0.45	-26	0.87	.	.	.
C=CCC(CC=C)(C(=O)O)c1ccccc1	-0.078	4	-0.069	-33	-0.83	.	.	.
Nc1ncnc2oc(-c3ccco3)c(-c3ccco3)c12	10*	0	-0.88	33	0.067	19128*	24288*	+
COC(=O)C(C)Sc1nc2c(c(=O)[nH]c(=O)n2C)n1CCC(C)C (centres undefined)	9.9*	.	-0.17	.	0.3	21460*	1708	+
CCOc1ccc(-c2[nH]nc3c2C(c2ccc4c(c2)OCO4)C(C#N)=C(N)O3)cc1OC (centres undefined)	2.4*	3	-0.41	.	0.023	10328*	10840*	+
C=CCC(C#Cc1ccccc1)[N+](C)(C)CC=C (centres undefined)	.	.	.	-142	.	.	.	.
C=CCN1C(=O)/C(=C2\SC(N3CCOCC3)=NC2=O)c2cc(Br)ccc21	9*	1	0.05	2	-0.12	17804*	1580	+
NCc1ccc(-c2nc3ccccc3o2)cc1	-0.76	25	-0.91	.	0.23	.	.	.
O=S(=O)(Cc1ccccc1)N1CCN(Cc2ccc3c(c2)OCO3)CC1	-0.016	21	.	.	.	.	.	.
CCOC(=O)c1nn(-c2ccccc2)c(C(=O)OCC)c1N	11*	9	0.054	-112	0.58	15940*	1480	+
Clc1ccc(Oc2nc(Oc3ccc(Cl)cc3)nc(N3CCOCC3)n2)cc1	.	16	.	-1	.	.	.	.
Cc1nn(Cc2ccc(Cl)cc2)c(C)c1NC(=O)c1cc(-c2ccc3c(c2)OCO3)on1	-0.68	4	-0.19	-5	0.0093	.	.	.
Cc1cc2n(n1)C(c1ccc3c(c1)OCO3)Nc1c(C)cccc1-2 (centres undefined)	12*	4	1.7	.	0.51	13912*	1536	+
Cc1ccc2nsnc2c1S(=O)(=O)NCCc1c(C)[nH]c2ccc(F)cc12	.	.	.	29	.	.	.	.
O=C(c1ccccc1Cl)N1CCC(c2nc3c(nnn3Cc3ccco3)c(=O)[nH]2)CC1	6.1*	1	-0.89	.	0.044	11824*	1716	+
Cc1cc2nc(-c3ccco3)cc(C(F)(F)F)n2n1	32*	9	0.13	-302	-0.28	22332*	.	+
COc1cc2c(cc1OC)-c1cc(NC3CCCCCC3)nc(=O)n1CC2	4*	7	0.31	23	1.2	20748*	2368	+
O=C(CSCc1cccc(Br)c1)N1CCOCC1	0.24	0	0.89	-4	0.021	.	.	.
Cc1cccc(NC2=NC3(CCCCC3)N=C(N)N2)c1	-3.6	.	0.99	.	0.51	.	.	.
CCC1CCCCN1S(=O)(=O)c1ccc(C(=O)Nc2nnc(-c3ccccc3Cl)o2)cc1 (centres undefined)	-1.5	15	0.061	.	-0.11	.	.	.
CCc1nnc(NC(=O)CSc2ncc(-c3ccccc3)n2CC)s1	3.5*	1	0.57	.	-0.057	8216*	1656	i
C=CCN(CC(=O)NCc1ccccc1)C(=O)c1csnn1	3*	12	0.28	-2	-2.2	6904	1720	i
CC(C)C1C(C#N)=C(N)Oc2n[nH]c(-c3cccs3)c21 (centres undefined)	3.6*	-10	1.1	-9	1.1	8472*	1560	i
